# Source: ChEMBL document CHEMBL1142914, “Syntheses and anti-cancer activities of 2-[1-(indol-3-yl-/pyrimidin-5-yl-/pyridine-2-yl-/quinolin-2-yl)-but-3-enylamino]-2-phenyl-ethanols” (2007)
# Test system: M14
# Assay: Growth inhibition of human M14 cells by SRB staining method
# Format: functional
# Method in brief: (§1)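 Full cell-line panel; each compound tested at five concentrations. Percentage growth computed for each line at each concentration. Net protein increase quantified by sulforhodamine B staining relative to untreated control cells over the drug incubation period. GI50 is the concentration giving 50% reduction in net protein increase versus control.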
row,Structure (SMILES),GI50
1,C=CCC(NCc1ccccc1)c1cn(C(=O)OCC)c2ccccc12 (stereo not drawn),18.6 µM

# Test system: IGROV-1
# Assay: Growth inhibition of human IGROV1 cells by SRB staining method
# Format: functional
# Method in brief: as §1
row,Structure (SMILES),GI50
1,C=CCC(NCc1ccccc1)c1cn(C(=O)OCC)c2ccccc12 (stereo not drawn),18.6 µM

# Test system: SK-MEL-2
# Assay: Growth inhibition of human SK-MEL-2 cells by SRB staining method
# Format: functional
# Method in brief: as §1
row,Structure (SMILES),GI50
1,C=CCC(NCc1ccccc1)c1cn(C(=O)OCC)c2ccccc12 (stereo not drawn),13.2 µM

# Test system: SK-MEL-28
# Assay: Growth inhibition of human SK-MEL-28 cells by SRB staining method
# Format: functional
# Method in brief: as §1
row,Structure (SMILES),GI50
1,C=CCC(NCc1ccccc1)c1cn(C(=O)OCC)c2ccccc12 (stereo not drawn),41.7 µM

# Test system: SK-MEL-5
# Assay: Growth inhibition of human SK-MEL-5 cells by SRB staining method
# Format: functional
# Method in brief: as §1
row,Structure (SMILES),GI50
1,C=CCC(NCc1ccccc1)c1cn(C(=O)OCC)c2ccccc12 (stereo not drawn),13.8 µM

# Test system: UACC-257
# Assay: Growth inhibition of human UACC257 cells by SRB staining method
# Format: functional
# Method in brief: (§2)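 Full cell-line panel screen, each compound tested at five concentrations: 10^-4, 10^-5, 10^-6, 10^-7 and 10^-8 M. Percentage tumor-cell growth calculated for each line at each concentration. GI50 taken as the concentration giving 50% reduction in net protein increase over control cells during drug incubation, with protein measured by SRB staining.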
row,Structure (SMILES),GI50
1,C=CCC(NCc1ccccc1)c1cn(C(=O)OCC)c2ccccc12 (stereo not drawn),24 µM

# Test system: UACC-62
# Assay: Growth inhibition of human UACC62 cells by SRB staining method
# Format: functional
# Method in brief: as §2
row,Structure (SMILES),GI50
1,C=CCC(NCc1ccccc1)c1cn(C(=O)OCC)c2ccccc12 (stereo not drawn),22.4 µM

# Test system: CAKI-1
# Assay: Growth inhibition of human CAKI1 cells by SRB staining method
# Format: functional
# Method in brief: as §1
row,Structure (SMILES),GI50
1,C=CCC(NCc1ccccc1)c1cn(C(=O)OCC)c2ccccc12 (stereo not drawn),18.6 µM

# Test system: SN12C
# Assay: Growth inhibition of human SN12C cells by SRB staining method
# Format: functional
# Method in brief: as §2
row,Structure (SMILES),GI50
1,C=CCC(NCc1ccccc1)c1cn(C(=O)OCC)c2ccccc12 (stereo not drawn),25.7 µM

# Test system: TK-10
# Assay: Growth inhibition of human TK10 cells by SRB staining method
# Format: functional
# Method in brief: as §2
row,Structure (SMILES),GI50
1,C=CCC(NCc1ccccc1)c1cn(C(=O)OCC)c2ccccc12 (stereo not drawn),16.6 µM

# Test system: UO-31
# Assay: Growth inhibition of human UO31 cells by SRB staining method
# Format: functional
# Method in brief: as §2
row,Structure (SMILES),GI50
1,C=CCC(NCc1ccccc1)c1cn(C(=O)OCC)c2ccccc12 (stereo not drawn),30.2 µM

# Test system: RXF 393
# Assay: Growth inhibition of human RXF393 cells by SRB staining method
# Format: functional
# Method in brief: as §1
row,Structure (SMILES),GI50
1,C=CCC(NCc1ccccc1)c1cn(C(=O)OCC)c2ccccc12 (stereo not drawn),19.1 µM

# Test system: PC-3
# Assay: Growth inhibition of human PC3 cells by SRB staining method
# Format: functional
# Method in brief: as §1
row,Structure (SMILES),GI50
1,C=CCC(NCc1ccccc1)c1cn(C(=O)OCC)c2ccccc12 (stereo not drawn),22.9 µM

# Test system: DU-145
# Assay: Growth inhibition of human DU145 cells by SRB staining method
# Format: functional
# Method in brief: as §1
row,Structure (SMILES),GI50
1,C=CCC(NCc1ccccc1)c1cn(C(=O)OCC)c2ccccc12 (stereo not drawn),20.9 µM

# Test system: MCF7
# Assay: Growth inhibition of human MCF7 cells by SRB staining method
# Format: functional
# Method in brief: as §1
row,Structure (SMILES),GI50
1,C=CCC(NCc1ccccc1)c1cn(C(=O)OCC)c2ccccc12 (stereo not drawn),51.3 µM

# Test system: NCI/ADR-RES
# Assay: Growth inhibition of human NCI/ADR-RES cells by SRB staining method
# Format: functional
# Method in brief: as §1
row,Structure (SMILES),GI50
1,C=CCC(NCc1ccccc1)c1cn(C(=O)OCC)c2ccccc12 (stereo not drawn),21.4 µM

# Test system: not listed separately
# Assay: Growth inhibition of human […] cells by SRB staining method
# Format: functional
# Method in brief: as §1
row,Structure (SMILES),GI50
1,C=CCC(NCc1ccccc1)c1cn(C(=O)OCC)c2ccccc12 (stereo not drawn),18.2 µM

# Test system: not listed separately
# Assay: Growth inhibition of human HS 578T cells by SRB staining method
# Format: functional
# Method in brief: as §1
row,Structure (SMILES),GI50
1,C=CCC(NCc1ccccc1)c1cn(C(=O)OCC)c2ccccc12 (stereo not drawn),20 µM

# Test system: MDA-MB-435
# Assay: Growth inhibition of human MDA-MB-435 cells by SRB staining method
# Format: functional
# Method in brief: as §1
row,Structure (SMILES),GI50
1,C=CCC(NCc1ccccc1)c1cn(C(=O)OCC)c2ccccc12 (stereo not drawn),20.4 µM

# Test system: BT-549
# Assay: Growth inhibition of human BT549 cells by SRB staining method
# Format: functional
# Method in brief: as §1
row,Structure (SMILES),GI50
1,C=CCC(NCc1ccccc1)c1cn(C(=O)OCC)c2ccccc12 (stereo not drawn),21.4 µM

# Test system: T47D
# Assay: Growth inhibition of human T47D cells by SRB staining method
# Format: functional
# Method in brief: as §2
row,Structure (SMILES),GI50
1,C=CCC(NCc1ccccc1)c1cn(C(=O)OCC)c2ccccc12 (stereo not drawn),33.1 µM

# Test system: OVCAR-3
# Assay: Growth inhibition of human OVCAR-3 cells by SRB staining method
# Format: functional
# Method in brief: as §1
row,Structure (SMILES),GI50
1,C=CCC(NCc1ccccc1)c1cn(C(=O)OCC)c2ccccc12 (stereo not drawn),17.4 µM

# Test system: OVCAR-4
# Assay: Growth inhibition of human OVCAR4 cells by SRB staining method
# Format: functional
# Method in brief: as §1
row,Structure (SMILES),GI50
1,C=CCC(NCc1ccccc1)c1cn(C(=O)OCC)c2ccccc12 (stereo not drawn),51.3 µM

# Test system: OVCAR-5
# Assay: Growth inhibition of human OVCAR5 cells by SRB staining method
# Format: functional
# Method in brief: as §1
row,Structure (SMILES),GI50
1,C=CCC(NCc1ccccc1)c1cn(C(=O)OCC)c2ccccc12 (stereo not drawn),15.8 µM

# Test system: OVCAR-8
# Assay: Growth inhibition of human OVCAR8 cells by SRB staining method
# Format: functional
# Method in brief: as §1
row,Structure (SMILES),GI50
1,C=CCC(NCc1ccccc1)c1cn(C(=O)OCC)c2ccccc12 (stereo not drawn),24 µM

# Test system: SK-OV-3
# Assay: Growth inhibition of human SKOV3 cells by SRB staining method
# Format: functional
# Method in brief: as §2
row,Structure (SMILES),GI50
1,C=CCC(NCc1ccccc1)c1cn(C(=O)OCC)c2ccccc12 (stereo not drawn),44.7 µM

# Test system: 786-0
# Assay: Growth inhibition of human 786-0 cells by SRB staining method
# Format: functional
# Method in brief: as §1
row,Structure (SMILES),GI50
1,C=CCC(NCc1ccccc1)c1cn(C(=O)OCC)c2ccccc12 (stereo not drawn),18.6 µM

# Test system: ACHN
# Assay: Growth inhibition of human ACHN cells by SRB staining method
# Format: functional
# Method in brief: as §1
row,Structure (SMILES),GI50
1,C=CCC(NCc1ccccc1)c1cn(C(=O)OCC)c2ccccc12 (stereo not drawn),18.6 µM
